Measured values: ChEMBL document CHEMBL2169759, “A new class of selective and potent 7-dehydrocholesterol reductase inhibitors” (J Med Chem, 2012)
pIC50: −log10 of the molar value. The source made the active and inactive calls. The rule behind the calls is not given here.

What was measured:
[1] = Antifungal activity against Aspergillus brasiliensis DSM 1988 after 36 hrs by disc diffusion method
Yarrowia lipolytica [2] = assay: Antifungal activity against Yarrowia lipolytica DSM 1345 after 36 hrs by disc diffusion method; format: organism-based; details: in vivo
Nakaseomyces glabratus [3] = assay: Antifungal activity against Candida glabrata DSM 11226 after 48 hrs; format: organism-based; details: in vivo
Procedure, shortened: (§1)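 MIC against the yeast strains determined according to DIN 58940-84; clotrimazole as positive control.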

[4] = Antibacterial activity against Streptococcus entericus DSM 14446 after 36 hrs by disc diffusion method
HL-60 = assay: Cytotoxicity against human HL60 cells after 24 hrs by MTT assay; format: cell-based; details: HL-60, 24 h
Procedure, shortened: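 MTT colorimetric assay on HL-60 promyelocytic leukemia cells (RPMI 1640, 10% FBS, no antibiotics, 37 °C, 5% CO2) as a preliminary screen for unspecific cytotoxicity; cisplatin as reference.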

Yarrowia lipolytica [5] = assay: Antifungal activity against Yarrowia lipolytica DSM 1345 after 48 hrs; format: organism-based; details: in vivo; procedure, shortened: as §1
[6] = Antifungal activity against Hyphopichia burtonii DSM 70663 after 36 hrs by disc diffusion method
[7] = Antibacterial activity against Staphylococcus equorum DSM 20675 after 36 hrs by disc diffusion method
Escherichia coli = assay: Antibacterial activity against Escherichia coli DSM 426 after 36 hrs by disc diffusion method; format: organism-based; details: in vivo
Saccharomyces cerevisiae [8] = assay: Antifungal activity against Saccharomyces cerevisiae DSM 1333 after 36 hrs by disc diffusion method; format: organism-based; details: in vivo
Saccharomyces cerevisiae [9] = assay: Antimicrobial activity against Saccharomyces cerevisiae DSM 1333 after 48 hrs; format: organism-based; details: in vivo; procedure, shortened: as §1
[10] = target: T1, 7-dehydrocholesterol reductase (Homo sapiens) (UniProt Q9UBM7); assay: Ratio of BM15.766 IC50 to compound IC50 for […]-mediated cholesterol biosynthesis in human HL60 cells; format: cell-based; details: HL-60
T1 sequence (whole entry): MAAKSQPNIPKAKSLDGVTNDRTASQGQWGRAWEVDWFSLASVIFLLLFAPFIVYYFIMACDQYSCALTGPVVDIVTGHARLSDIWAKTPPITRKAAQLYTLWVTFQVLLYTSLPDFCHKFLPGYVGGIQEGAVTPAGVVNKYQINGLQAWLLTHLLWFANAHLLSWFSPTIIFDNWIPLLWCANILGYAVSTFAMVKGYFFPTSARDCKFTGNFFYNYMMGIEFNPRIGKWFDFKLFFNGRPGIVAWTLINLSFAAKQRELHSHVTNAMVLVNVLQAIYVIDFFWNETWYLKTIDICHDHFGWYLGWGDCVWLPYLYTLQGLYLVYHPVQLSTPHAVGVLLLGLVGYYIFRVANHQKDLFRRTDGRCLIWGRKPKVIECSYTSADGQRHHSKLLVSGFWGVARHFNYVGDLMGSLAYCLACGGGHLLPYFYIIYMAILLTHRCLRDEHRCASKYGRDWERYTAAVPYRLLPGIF

Nakaseomyces glabratus [11] = assay: Antifungal activity against Candida glabrata DSM 11226 after 36 hrs by disc diffusion method; format: organism-based; details: in vivo
[12] = target: T1, 7-dehydrocholesterol reductase (Homo sapiens); assay: Inhibition of 7-dehydrocholesterol reductase in human HL60 cells assessed as accumulation of 7-dehydrocholesterol at 1 uM after 24 hrs by GC/MS analysis; format: cell-based; details: HL-60
Procedure, shortened: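 HL-60 cells (1 × 10⁶) in lipid-free HL-60 medium given inhibitor at 50 μM or 1 μM (ethanol blank) for 24 h at 37 °C, 5% CO2. Pellet saponified in 1 M NaOH, 1 h at 70 °C, then TBME microextraction with cholestane internal standard. GC-MS sterol pattern compared with blanks and with AY 9944 and BM 15.766 references.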

[13] = target: T2, 7-dehydrocholesterol reductase (Homo sapiens, UniProt Q9UBM7); assay: Inhibition of […]-mediated cholesterol biosynthesis in human HL60 cells assessed as inhibition of 2-[13C]acetate after 24 hrs GC/MS analysis; format: cell-based, HL-60
T2 sequence (Q9UBM7 whole entry): T1 sequence (whole entry)
Procedure, shortened: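 Whole-cell cholesterol synthesis in HL-60 cells, 24 h with inhibitor and sodium 2-¹³C-acetate; six concentrations plus blank, in triplicate. Newly made labeled cholesterol (m/z 372–379, 462–469) measured by GC-MS against cholestane and normalized to Bradford protein. % inhibition against untreated control fitted to a variable-slope sigmoid, bottom fixed at 0, giving IC50; BM 15.766 as reference.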

[14] = Antibacterial activity against Pseudomonas antimicrobica DSM 8361 after 36 hrs by disc diffusion method; details: burkholderia gladioli

COc1cc2c(cc1O)CCN(CCc1ccc(Cl)cc1)C2
Activity [1]: Non-toxic | Activity (Yarrowia lipolytica [2]): Non-toxic | MIC (Nakaseomyces glabratus [3]): > 20 µg/mL | Activity [4]: Non-toxic | pIC50 (HL-60): < 4.30 | MIC (Yarrowia lipolytica [5]): > 20 µg/mL | Activity [6]: Non-toxic | Activity [7]: Non-toxic | Activity (Escherichia coli): Non-toxic | Activity (Saccharomyces cerevisiae [8]): Non-toxic | MIC (Saccharomyces cerevisiae [9]): > 20 µg/mL | Ratio IC50 [10]: 200 | Activity (Nakaseomyces glabratus [11]): Non-toxic | 7-DHCR inhibition (active/not active) [12]: Active | pIC50 [13]: 8.64 | Activity [14]: Non-toxic
